The nature of data set [1]: Lipophilicity (Log Papp) was measured at pH 7.4; Activity expressed as the log of the fraction in the octanol layer. In kind it is physicochemical. Particulars: octanol/aqueous phase. The gist of the method: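 Shake-flask octanol/water distribution at pH 7.4 in 50 mM TRIS buffer, uncorrected for partial ionization. Quadruplicate samples shaken with 1-octanol overnight, layers left to settle 1-2 h before separation. Room temperature (22-24 °C), UV spectrometric read-out, value given as log of fraction in octanol layer.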

A further data set concerns Monkey. Put plainly: Percentage of iron clearing efficiency was measured in monkey after administration at 150 umol/kg (n=4). The format is functional. The gist of the method:
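Cebus apella monkeys iron-overloaded with iv iron dextran to about 500 mg Fe/kg, at least 60 days before use. Single po dose of 150 µmol/kg as solution or suspension in 40% Cremophor RH-40/water. Stool and urine collected every 24 h, from 4 days before dosing to 5 days after. Iron measured by flame atomic absorption. ICE = (2-day post-dose iron minus mean 4-day baseline) / theoretical excretion × 100. Mean ± SEM.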

Take `C[C@]1(C(=O)O)CSC(c2cccc(O)c2O)=N1`: the log fraction in octanol layer in data set [1] was -1.17. The Activity in the data set with Monkey came out at 23.1%.

In data set [1], `COc1ccc(C2=N[C@@](C)(C(=O)O)CS2)c(O)c1` gave a log fraction in octanol layer of -0.7. For the same molecule, the Activity with Monkey stood at 24.4%.

As for `COc1cccc(C2=N[C@@](C)(C(=O)O)CS2)c1O`, the log fraction in octanol layer in data set [1] was -1.12. This molecule registered an Activity in the data set with Monkey of 22.5%.

In turn, `O=C(O)[C@H]1CSC(c2ccc(O)cc2O)=N1` came in with a log fraction in octanol layer in data set [1] of -1.33. The molecule further gave an Activity with Monkey of 4.2%.

In data set [1], `O=C(O)[C@H]1CSC(c2cccc(O)c2O)=N1` returned a log fraction in octanol layer of -1.67. In the data set on Monkey, this molecule yielded an Activity of 5.8%.

In the case of `C[C@]1(C(=O)O)CSC(c2ccc(O)cc2O)=N1` [DEFERITRIN], the log fraction in octanol layer in data set [1] was -1.05. Also, the Activity in the data set on Monkey was found to be 13.4%.

Consider `COc1cccc(C2=N[C@@H](C(=O)O)CS2)c1O`, for which the log fraction in octanol layer in data set [1] is -1.52. Also, in the data set with Monkey, the Activity is 15.5%.

Regarding `COc1ccc(C2=N[C@@H](C(=O)O)CS2)c(O)c1`, in data set [1], the log fraction in octanol layer was -0.89. In the data set with Monkey, the Activity is recorded as 16.2%.

These data come from ChEMBL document CHEMBL1142654, “Partition-variant desferrithiocin analogues: organ targeting and increased iron clearance” (J Med Chem, 2005).
